We go through one compound from publication PMC3042207 (British Journal of Pharmacology, 2011).

In general, Km refers to the substrate concentration at which the rate is half of its maximum.

Data set [1] has as its system human intestinal microsomes (HIM). Briefly: Glucuronidation of 4-HPR by human intestinal microsomes. In kind it is in vitro ADME. The note with it: HIM, 1 mg·mL^−1; 4-HPR 0-2000 µM, 3 h. In short, it runs like this: (§1)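 Intestinal or liver microsomes at 1 mg·mL−1 are incubated with 0–2000 µM substrate (13 levels) for 3 h at 37°C. The buffer is 50 mM Tris-HCl, pH 7.5, with alamethicin 25 µg·mL−1, 8 mM MgCl2, 2 mM UDP-glucuronic acid and 0.25% methanol. Reactions are started with enzyme and stopped with ice-cold acetonitrile. The glucuronide is quantified by C18 HPLC, with identity confirmed by β-glucuronidase. Vmax is in peak area units·min−1; mean ± SD of three independent experiments.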

Test in data set [2]: as above
To be noted: human, human intestinal microsomes, pH 7.5. In kind it is in vitro ADME. In short, it runs like this: as §1

In data set [3] the test system is human liver microsomes (HLM). Briefly: Oxidative metabolism of 4-HPR by human liver microsomes. In kind it is in vitro ADME. The note with it: 4-HPR 0-20 µM, 3 h, HPLC, mean ± SD, n≥3. Summed up: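 Termination is with ice-cold acetonitrile, then centrifugation at 10 000× g. The 4′-hydroxy and 4′-oxo metabolites are resolved by reversed-phase HPLC with photodiode-array detection. Vmax is derived from formation rates; mean ± SD, n ≥ 3.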
(In general: Microsomes from liver hold many membrane-bound enzymes, among them those of drug oxidation.)

The next data set deals with T1, UGT 1A6 (Homo sapiens, UniProt P19224).
T1 sequence (P19224 27-532): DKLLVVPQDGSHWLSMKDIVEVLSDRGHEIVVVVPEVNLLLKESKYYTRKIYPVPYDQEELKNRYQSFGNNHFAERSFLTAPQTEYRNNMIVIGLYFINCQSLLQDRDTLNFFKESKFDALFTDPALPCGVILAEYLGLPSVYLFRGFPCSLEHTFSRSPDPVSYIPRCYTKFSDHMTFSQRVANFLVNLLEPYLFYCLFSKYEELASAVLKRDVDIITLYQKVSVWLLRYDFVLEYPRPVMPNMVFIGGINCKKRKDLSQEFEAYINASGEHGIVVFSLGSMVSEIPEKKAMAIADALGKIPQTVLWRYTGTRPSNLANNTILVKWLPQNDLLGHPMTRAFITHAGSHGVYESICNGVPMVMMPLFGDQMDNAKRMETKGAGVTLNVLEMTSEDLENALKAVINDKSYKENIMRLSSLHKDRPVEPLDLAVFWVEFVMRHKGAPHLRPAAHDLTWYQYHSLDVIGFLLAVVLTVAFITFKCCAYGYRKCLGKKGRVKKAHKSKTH
As to the kind of experiment: Glucuronidation of 4-HPR by UGT 1A6 supersomes. The note with it: UGT 1A6, 1 mg·mL^−1; 4-HPR 0-2000 µM, 3 h. In kind it is in vitro ADME.

Data set [4] relates to human liver microsomes (HLM). As to the kind of experiment: Formation of 4-MPR from 4-HPR by HLM with SAM. The class given is in vitro ADME. The note with it: HLM 0.5 mg·mL^−1, 0–100 µM 4-HPR, 0.2 mM SAM, 3 h.
The conditions of data set [5]: mouse model; ref Maurer et al., 2007; cited from earlier work.
Another data set concerns individual human CYPs. In kind it is in vitro ADME. To be noted: CYPs 3A4, 3A5 and 2C8 supersomes. Summed up: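 Reactions are stopped with acetonitrile and the 4′-hydroxy metabolite is measured by HPLC. With no authentic standard, Vmax is given in peak area units·min−1. Values are mean ± SD of at least three experiments.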
Data set [6] is described as follows: Glucuronidation of 4-HPR by human liver microsomes. The class given is in vitro ADME. To be noted: human, human liver microsomes, pH 7.5. In short, it runs like this: as §1
The subject of data set [7] is human liver microsomes (HLM). Briefly: Glucuronidation of 4-HPR by human liver microsomes. In kind it is in vitro ADME. To be noted: HLM, 1 mg·mL^−1; 4-HPR 0-2000 µM, 3 h. In short, it runs like this:
as §1

A further data set deals with T2, UGT 1A1 (Homo sapiens, UniProt P22309).
T2 sequence (P22309 26-533): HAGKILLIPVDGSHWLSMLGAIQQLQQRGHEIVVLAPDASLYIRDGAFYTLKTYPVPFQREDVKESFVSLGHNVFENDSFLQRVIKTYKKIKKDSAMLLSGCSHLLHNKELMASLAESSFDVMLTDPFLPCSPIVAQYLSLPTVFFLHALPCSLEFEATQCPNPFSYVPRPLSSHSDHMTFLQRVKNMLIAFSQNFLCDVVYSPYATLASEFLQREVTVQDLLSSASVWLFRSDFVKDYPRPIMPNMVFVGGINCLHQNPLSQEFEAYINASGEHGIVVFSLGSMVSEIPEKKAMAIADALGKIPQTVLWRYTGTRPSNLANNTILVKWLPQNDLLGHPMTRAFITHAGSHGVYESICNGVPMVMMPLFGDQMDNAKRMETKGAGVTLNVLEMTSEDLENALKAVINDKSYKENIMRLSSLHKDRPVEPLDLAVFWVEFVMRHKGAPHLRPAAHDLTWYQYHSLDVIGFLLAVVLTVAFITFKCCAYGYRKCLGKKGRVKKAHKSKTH
Briefly: Glucuronidation of 4-HPR by UGT 1A1 supersomes. The class given is in vitro ADME. To be noted: UGT 1A1, 1 mg·mL^−1; 4-HPR 0-2000 µM, 3 h.

A further data set deals with T3, UGT 1A3 (Homo sapiens, UniProt P35503).
T3 sequence (P35503 29-534): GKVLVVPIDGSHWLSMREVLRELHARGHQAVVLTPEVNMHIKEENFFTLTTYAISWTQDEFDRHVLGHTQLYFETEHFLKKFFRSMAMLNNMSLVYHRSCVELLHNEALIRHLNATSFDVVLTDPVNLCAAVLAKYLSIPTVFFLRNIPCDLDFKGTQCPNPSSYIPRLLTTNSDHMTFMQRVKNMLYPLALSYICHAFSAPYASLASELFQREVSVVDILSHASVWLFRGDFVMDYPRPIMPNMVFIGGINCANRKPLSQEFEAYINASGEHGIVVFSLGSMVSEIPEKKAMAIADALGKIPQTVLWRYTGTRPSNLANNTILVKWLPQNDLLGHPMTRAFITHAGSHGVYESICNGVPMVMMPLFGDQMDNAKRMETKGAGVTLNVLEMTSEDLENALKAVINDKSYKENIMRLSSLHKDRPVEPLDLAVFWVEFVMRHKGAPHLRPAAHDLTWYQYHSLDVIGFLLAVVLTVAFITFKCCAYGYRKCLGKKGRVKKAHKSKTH
Briefly: Glucuronidation of 4-HPR by UGT 1A3 supersomes. In kind it is in vitro ADME. The note with it: UGT 1A3, 1 mg·mL^−1; 4-HPR 0-2000 µM, 3 h.

Values joined by “and” are separate entries in the source; they are usually repeats but may differ in a detail not shown here. Identical values can stand only once.

`CC1=C(/C=C/C(C)=C/C=C/C(C)=C/C(=O)Nc2ccc(O)cc2)C(C)(C)CCC1` [4-HPR, fenretinide]: the “Vmax, 4-HPR glucuronide formation” value in data set [1] is on record as 418 ± 38 peak area U·min^−1; on UGT 1A6, 124 ± 6 peak area U·min^−1; in [7], 679 ± 39 peak area U·min^−1; on UGT 1A1, 577 ± 34 peak area U·min^−1; at UGT 1A3, 317 ± 18 peak area U·min^−1. The Km at 3 h worked out at 1210 ± 202 µM in data set [2] and 540 ± 69 µM in data set [6]. In addition, the “Vmax, 4′-OH 4-HPR formation” value in [3] is 28 peak area U·min^−1 and 28 ± 6 peak area U·min^−1. Besides, the “Vmax, 4′-oxo 4-HPR formation” value in [3] was 131 peak area U·min^−1 and 131 ± 14 peak area U·min^−1. For the same compound, the “Vmax, 4-HPR glucuronide formation, per pmol UGT” value on UGT 1A6 was 0.02 peak area U·min^−1·pmol^−1 UGT and 0.02 ± 0.001 peak area U·min^−1·pmol^−1 UGT; on UGT 1A1 it was 0.62 peak area U·min^−1·pmol^−1 UGT and 0.62 ± 0.04 peak area U·min^−1·pmol^−1 UGT; on UGT 1A3, 2.11 peak area U·min^−1·pmol^−1 UGT and 2.11 ± 0.12 peak area U·min^−1·pmol^−1 UGT. Also, the “Vmax, 4-MPR formation” value in [4] (calculated) is listed as 823 peak U·min^−1. In [4] (read-out: Km, 4-MPR formation), the Km worked out at 236 µM. For the same compound, the “increase of plasma concentrations, lipid matrix vs oil-based capsules” value in data set [5] was “up to seven-fold”. In addition, in the data set on individual human CYPs, the “Vmax, 4′-OH 4-HPR production, range over supersomes expressing individual CYPs” value is 115–282 peak area U·min^−1.
